Results: ChEMBL document CHEMBL2177098, “Synthesis and evaluation of novel ¹⁸F labeled 2-pyridinylbenzoxazole and 2-pyridinylbenzothiazole derivatives as ligands for positron emission tomography (PET) imaging of β-amyloid plaques” (J Med Chem, 2012)

Assays:
[1] = Displacement of [125I]-IMPY from amyloid beta (1 to 42) fibrils after 2 hrs by gamma-counting analysis
Summary of the method: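 Competition binding with aggregated Aβ1-42 fibrils and [125I]IMPY (60000−100000 cpm/100 μL) in 0.05% BSA (1 mL total); inhibitors 10⁻⁴−10^−8.5 M in ethanol. Incubated 37 °C for 2 h, then GF/B vacuum filtration with PBS (0.02 M, pH 7.4) washes and γ counting. Three repeats; IC50 converted to Ki by Cheng−Prusoff.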

[2] = system: Brain; assay: Ratio of drug uptake in brain at 2 mins to drug uptake in brain at 60 mins in CD1 mouse at 10 uCi, iv; format: ADME, organism-based; conditions: in vivo
Summary of the method: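 Normal male ICR mice (5 weeks, about 20 g) received the 18F-labelled tracer in saline, 370 KBq per 100 μL, by tail-vein injection. Five mice per time point were killed at 2, 10, 30 and 60 min. Organs were weighed and gamma-counted against diluted aliquots of the injected dose to give % dose/g. The ratio is brain uptake at 2 min over brain uptake at 60 min.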

Ki [1]: 2.87 nM
Ratio [2]: 3.9
SMILES: CNc1ccc(/C=C/c2ccc(OCCOCCOCC[18F])nc2)cc1 [FLORBETAPIR F 18]
